Reference: ChEMBL document CHEMBL4715736, “Identification of anticancer agents based on the thieno[2,3-b]pyridine and 1H-pyrazole molecular scaffolds” (2016)

Assays:
Format in all cases: functional
MDA-MB-435 [1] = assay: Growth inhibition of human MDA-MB-435 cells incubated for 48 hrs by sulforhodamine B assay
In short: (§1)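 NCI60 panel at the NCI Developmental Therapeutics Program. Only compounds active in the 10 µM screen went to dose-response testing. GI50, the concentration giving 50% of maximal inhibition of proliferation, and TGI, the concentration giving total growth inhibition, were derived from the dose-response curves.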

IGROV-1 = assay: Growth inhibition of human IGROV-1 cells assessed as cell growth at 0.1 uM incubated for 48 hrs by sulforhodamine B assay relative to control; conditions: read-out: Activity
HCT-116 [2] = assay: Growth inhibition of human HCT-116 cells assessed as cell growth at 100 uM incubated for 48 hrs by sulforhodamine B assay relative to control; conditions: read-out: Activity
MDA-MB-435 [3] = assay: Growth inhibition of human MDA-MB-435 cells assessed as cell growth at 1 uM incubated for 48 hrs by sulforhodamine B assay relative to control; conditions: read-out: Activity
SK-OV-3 [4] = assay: Growth inhibition of human SK-OV-3 cells assessed as cell growth at 0.1 uM incubated for 48 hrs by sulforhodamine B assay relative to control; conditions: read-out: Activity
CAKI-1 = assay: Growth inhibition of human CAKI-1 cells assessed as cell growth at 100 uM incubated for 48 hrs by sulforhodamine B assay relative to control; conditions: read-out: Activity
In short: (§2)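 NCI Developmental Therapeutics Program NCI60 panel. Compounds that were active in the 10 µM one-dose screen went on to dose–response testing. Growth at each concentration is expressed relative to untreated control (100%). GI50 (concentration giving 50% of maximal inhibition of proliferation) and TGI (concentration giving total growth inhibition) were derived from the curves.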

COLO 205 [5] = assay: Growth inhibition of human COLO 205 cells assessed as cell growth at 0.1 uM incubated for 48 hrs by sulforhodamine B assay relative to control; conditions: read-out: Activity; in short: as §2
SF-268 = assay: Growth inhibition of human SF-268 cells assessed as cell growth at 0.01 uM incubated for 48 hrs by sulforhodamine B assay relative to control; conditions: read-out: Activity
SNB-19 [6] = assay: Growth inhibition of human SNB-19 cells assessed as cell growth at 100 uM incubated for 48 hrs by sulforhodamine B assay relative to control; conditions: read-out: Activity
COLO 205 [7] = assay: Growth inhibition of human COLO 205 cells assessed as cell growth at 100 uM incubated for 48 hrs by sulforhodamine B assay relative to control; conditions: read-out: Activity; in short: as §2
MOLT-4 = assay: Growth inhibition of human MOLT-4 cells incubated for 48 hrs by sulforhodamine B assay; conditions: for CC50: read-out: LC50 (the source's name); in short: as §1
A498 = assay: Growth inhibition of human A498 cells assessed as cell growth at 0.1 uM incubated for 48 hrs by sulforhodamine B assay relative to control; conditions: read-out: Activity; in short: as §2
OVCAR-5 [8] = assay: Growth inhibition of human OVCAR-5 cells assessed as cell growth at 0.1 uM incubated for 48 hrs by sulforhodamine B assay relative to control; conditions: read-out: Activity
K562 [9] = assay: Growth inhibition of human K562 cells assessed as cell growth at 0.1 uM incubated for 48 hrs by sulforhodamine B assay relative to control; conditions: read-out: Activity
SK-OV-3 [10] = assay: Growth inhibition of human SK-OV-3 cells assessed as cell growth at 100 uM incubated for 48 hrs by sulforhodamine B assay relative to control; conditions: read-out: Activity
SN12C [11] = assay: Growth inhibition of human SN12C cells assessed as cell growth at 0.01 uM incubated for 48 hrs by sulforhodamine B assay relative to control; conditions: read-out: Activity
CCRF-CEM = assay: Growth inhibition of human CCRF-CEM cells incubated for 48 hrs by sulforhodamine B assay; in short: as §2
OVCAR-5 [12] = assay: Growth inhibition of human OVCAR-5 cells assessed as cell growth at 0.01 uM incubated for 48 hrs by sulforhodamine B assay relative to control; conditions: read-out: Activity
Malme-3M = assay: Growth inhibition of human Malme-3M cells assessed as cell growth at 0.01 uM incubated for 48 hrs by sulforhodamine B assay relative to control; conditions: read-out: Activity
NCI-H460 = assay: Growth inhibition of human NCI-H460 cells assessed as cell growth at 0.01 uM incubated for 48 hrs by sulforhodamine B assay relative to control; conditions: read-out: Activity
HCT-116 [13] = assay: Growth inhibition of human HCT-116 cells incubated for 48 hrs by sulforhodamine B assay; in short: as §1
SNB-19 [14] = assay: Growth inhibition of human SNB-19 cells assessed as cell growth at 1 uM incubated for 48 hrs by sulforhodamine B assay relative to control; conditions: read-out: Activity
Hs-578T = assay: Growth inhibition of human Hs-578T cells incubated for 48 hrs by sulforhodamine B assay; conditions: for CC50: read-out: LC50 (the source's name); in short: as §1
UACC-257 = assay: Growth inhibition of human UACC-257 cells assessed as cell growth at 1 uM incubated for 48 hrs by sulforhodamine B assay relative to control; conditions: read-out: Activity
SN12C [15] = assay: Growth inhibition of human SN12C cells assessed as cell growth at 1 uM incubated for 48 hrs by sulforhodamine B assay relative to control; conditions: read-out: Activity
OVCAR-3 = assay: Growth inhibition of human OVCAR-3 cells incubated for 48 hrs by sulforhodamine B assay; conditions: for CC50: read-out: LC50 (the source's name)
In short: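 NCI DTP 60-line human tumour panel. Dose-response curves were run only for ligands active in the initial 10 µM screen. GI50 (concentration giving 50% of maximal inhibition of proliferation) and TGI (concentration giving total growth inhibition) were derived from these curves.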

K562 [16] = assay: Growth inhibition of human K562 cells assessed as cell growth at 0.01 uM incubated for 48 hrs by sulforhodamine B assay relative to control; conditions: read-out: Activity
HCC 2998 = assay: Growth inhibition of human HCC 2998 cells assessed as cell growth at 0.1 uM incubated for 48 hrs by sulforhodamine B assay relative to control; conditions: read-out: Activity; in short: as §2
HOP-62 = assay: Growth inhibition of human HOP-62 cells assessed as cell growth at 100 uM incubated for 48 hrs by sulforhodamine B assay relative to control; conditions: read-out: Activity
TK-10 = assay: Growth inhibition of human TK-10 cells assessed as cell growth at 1 uM incubated for 48 hrs by sulforhodamine B assay relative to control; conditions: read-out: Activity
ACHN [17] = assay: Growth inhibition of human ACHN cells incubated for 48 hrs by sulforhodamine B assay; conditions: for CC50: read-out: LC50 (the source's name); in short: as §2
ACHN [18] = assay: Growth inhibition of human ACHN cells assessed as cell growth at 0.01 uM incubated for 48 hrs by sulforhodamine B assay relative to control; conditions: read-out: Activity

`CCc1ccccc1NC(=O)c1sc2nc3c(cc2c1N)C(=O)CCC3` was tested, and the GI50 (MDA-MB-435 [1]) was 46.4 nM, the TGI (MDA-MB-435 [1]) was 225 nM and the CC50 (MDA-MB-435 [1]; read-out: LC50 (the source's name)) was > 100000 nM. It also gave a growth at 0.1 µM (IGROV-1) of 102%, a growth at 100 µM (HCT-116 [2]) of 6% and a growth at 1 µM (MDA-MB-435 [3]) of -53%. The growth at 0.1 µM (SK-OV-3 [4]) was 103%, the growth at 100 µM (CAKI-1) was 35% and the growth at 0.1 µM (COLO 205 [5]) was 98%. For the same compound, the growth at 0.01 µM (SF-268) was 103%, the growth at 100 µM (SNB-19 [6]) was 11% and the growth at 100 µM (COLO 205 [7]) was -72%. The GI50 (MOLT-4) was 529 nM, the TGI (MOLT-4) was > 100000 nM and the CC50 (MOLT-4) was > 100000 nM. The growth at 0.1 µM (A498) was 72%, the growth at 0.1 µM (OVCAR-5 [8]) was 83% and the growth at 0.1 µM (K562 [9]) was 63%. It also gave a growth at 100 µM (SK-OV-3 [10]) of -4%, a growth at 0.01 µM (SN12C [11]) of 94% and a GI50 (CCRF-CEM) of 328 nM. The LC50 (CCRF-CEM) was > 100000 nM, the TGI (CCRF-CEM) was > 100000 nM and the growth at 0.01 µM (OVCAR-5 [12]) was 84%. The growth at 0.01 µM (Malme-3M) was 100%, the growth at 0.01 µM (NCI-H460) was 100% and the GI50 (HCT-116 [13]) was 483 nM. For the same compound, the LC50 (concentration killing 50% of cells) (HCT-116 [13]) was > 100000 nM, the TGI (HCT-116 [13]) was > 100000 nM and the growth at 1 µM (SNB-19 [14]) was 45%. For the same compound, the GI50 (Hs-578T) was 302 nM, the TGI (Hs-578T) was > 100000 nM and the CC50 (Hs-578T) was > 100000 nM. The growth at 1 µM (UACC-257) was 52%, the growth at 1 µM (SN12C [15]) was 40% and the GI50 (OVCAR-3) was 367 nM. For the same compound, the TGI (OVCAR-3) was 15800 nM, the CC50 (OVCAR-3) was > 100000 nM and the growth at 0.01 µM (K562 [16]) was 104%. It also gave a growth at 0.1 µM (HCC 2998) of 96%, a growth at 100 µM (HOP-62) of -22% and a growth at 1 µM (TK-10) of 55%. For the same compound, the GI50 (ACHN [17]) was 18.8 nM, the TGI (ACHN [17]) was > 100000 nM and the CC50 (ACHN [17]) was > 100000 nM. It also gave a growth at 0.01 µM (ACHN [18]) of 93%.
`Cc1ccc(NC(=O)c2sc3nc4c(cc3c2N)C(=O)CCC4)cc1C` showed a GI50 (MDA-MB-435 [1]) of 121 nM, a TGI (MDA-MB-435 [1]) of 322 nM and a growth at 0.1 µM (IGROV-1) of 99%. For the same compound, the growth at 100 µM (HCT-116 [2]) was 8%, the growth at 1 µM (MDA-MB-435 [3]) was -58% and the growth at 0.1 µM (SK-OV-3 [4]) was 107%. It also gave a growth at 100 µM (CAKI-1) of 22%, a growth at 0.1 µM (COLO 205 [5]) of 98% and a growth at 0.01 µM (SF-268) of 95%. The growth at 100 µM (SNB-19 [6]) was 29%, the growth at 100 µM (COLO 205 [7]) was -56% and the GI50 (MOLT-4) was 6410 nM. The TGI (MOLT-4) was 76200 nM, the CC50 (MOLT-4) was > 100000 nM and the growth at 0.1 µM (A498) was 78%. The growth at 0.1 µM (OVCAR-5 [8]) was 87%, the growth at 0.1 µM (K562 [9]) was 118% and the growth at 100 µM (SK-OV-3 [10]) was 8%. For the same compound, the growth at 0.01 µM (SN12C [11]) was 94%, the GI50 (CCRF-CEM) was 334 nM and the LC50 (CCRF-CEM) was > 100000 nM. For the same compound, the TGI (CCRF-CEM) was ≥ 100000 nM, the growth at 0.01 µM (OVCAR-5 [12]) was 89% and the growth at 0.01 µM (Malme-3M) was 96%. For the same compound, the growth at 0.01 µM (NCI-H460) was 102%, the GI50 (HCT-116 [13]) was 527 nM and the LC50 (concentration killing 50% of cells) (HCT-116 [13]) was > 100000 nM. For the same compound, the TGI (HCT-116 [13]) was > 100000 nM, the growth at 1 µM (SNB-19 [14]) was 37% and the GI50 (Hs-578T) was 356 nM. The TGI (Hs-578T) was > 100000 nM, the CC50 (Hs-578T) was > 100000 nM and the growth at 1 µM (UACC-257) was 50%. The growth at 1 µM (SN12C [15]) was 41%, the GI50 (OVCAR-3) was 343 nM and the TGI (OVCAR-3) was 1400 nM. For the same compound, the CC50 (OVCAR-3) was > 100000 nM, the growth at 0.01 µM (K562 [16]) was 114% and the growth at 0.1 µM (HCC 2998) was 93%. The growth at 100 µM (HOP-62) was 28%, the growth at 1 µM (TK-10) was 52% and the GI50 (ACHN [17]) was 23.9 nM. The TGI (ACHN [17]) was > 100000 nM, the CC50 (ACHN [17]) was > 100000 nM and the growth at 0.01 µM (ACHN [18]) was 98%.
